Screening data deposited in PubChem by The Scripps Research Institute Molecular Screening Center.
Most compounds without a hit are left out; they make up all but 3% or so of the library.
HTR1E antagonist – 5-HT1E (human) receptor antagonism; AID 571; inhibition, % at 6 µM; CHO 5-HT1E Ga15 NFAT-bla reporter, FRET, antagonist; actives 0.99% (n = 65,000);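 active = inhibition above a set limit, the mean inhibition across every tested compound plus 3 SD, cut at about 29% in these data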;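 note: signal is the 460 over 535 nm emission ratio of beta-lactamase substrate; 0% = agonist plus DMSO wells and 100% = wells without agonist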
Target sequence (P28566 whole entry, looked up): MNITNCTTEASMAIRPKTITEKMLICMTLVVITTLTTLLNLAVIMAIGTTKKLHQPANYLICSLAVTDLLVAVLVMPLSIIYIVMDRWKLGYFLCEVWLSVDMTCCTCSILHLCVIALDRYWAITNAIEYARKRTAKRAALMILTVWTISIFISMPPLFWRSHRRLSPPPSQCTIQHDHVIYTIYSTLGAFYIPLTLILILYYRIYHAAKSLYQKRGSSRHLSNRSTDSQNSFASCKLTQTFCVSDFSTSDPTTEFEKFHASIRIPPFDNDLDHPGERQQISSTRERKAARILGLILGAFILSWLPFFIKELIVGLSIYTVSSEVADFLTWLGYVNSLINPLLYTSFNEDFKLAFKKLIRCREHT
S1P1 ag-PAM – S1P1 (human) agonism or agonism potentiation; P21453; AID 449; actives 0.57% (n = 56,000); activation, % at 9.5 µM; S1P1 CRE-bla cells, forskolin, beta-lactamase FRET, potentiator mode; S1P1 agonist co-added at EC20, 2 nM; 100% = saturating reference agonist, 0% = basal;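 active = activation above a cutoff set at the mean activation of all tested compounds plus 3 SD, cut at about 54% in these data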;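 note: forskolin at 4 µM as EC80 and the EC20 agonist is SEW2871; 100% = SEW2871 at its EC100 plus forskolin at EC80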
5-HT1A blocker – antagonists of human 5-HT1a serotonin receptor; P08908; CHO 5-HT1a Ga15 NFAT-bla reporter, antagonist mode; inhibition, % at 10 µM; actives 0.68% (n = 62,000); AID 612;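 active = inhibition above the mean of all tested compounds plus 3 SD, cut at about 43% in these data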;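 note: receptor stimulated by 5-CT agonist at 100 nM near EC80; beta-lactamase reporter measured by ratiometric fluorescence of a cleavable substrate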
S1P3 ag – S1P3 (human) receptor agonism; Q99500; S1P3 NFAT-BLA reporter cells, FRET ratio; relative to 1 µM S1P, basal subtracted; activation, % at 4.5 µM; actives 0.1% (n = 60,000);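 active = activation above the screen-wide mean plus 3 SD, cut at about 4.5% in these data, passing the limit was not always enough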
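Assay system: stable CHO line with human S1P3, Gα16, NFAT-BLA reporter; Detection: FRET β-lactamase substrate fluorescence, excitation 405 nm, 460/535 nm emission ratio, background-subtracted; Read-out: percent activation versus median 1 µM S1P response, basal-subtracted, per plate; Incubation: cells plated overnight, compound 4 h 37 °C, substrate 2 h RT.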
HTR1E agonist – activates the human 5-HT1E serotonin receptor | CHO 5-HT1E Ga15 NFAT-bla reporter, FRET; 0% DMSO wells, 100% control agonist wells | P28566 | AID 574 | activation, % at 6 µM | actives 0.69% (n = 65,000);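 active = activation above a set limit, the screen-wide mean activation plus 3 SD, cut at about 8.5% in these data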;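 note: 100% = positive control agonist at 1 µM giving full maximal response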
5HT1a ag – 5-HT1a (human) receptor agonism | CHO 5-HT1a Ga15 NFAT-bla reporter, FRET ratio; 0% basal, 100% maximal reference agonist | activation, % at 10 µM | actives 0.56% (n = 65,000);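 active = activation above the screen-wide mean activation plus 3 SD, cut at about 19% in these data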;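 note: 0% = DMSO wells and 100% = 5-CT at EC100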
The depositor's hits bear a star; / = not tested or not shown.

SMILES	HTR1E antagonist	S1P1 ag-PAM	5-HT1A blocker	S1P3 ag	HTR1E agonist	5HT1a ag
Clc1ccccc1C1SCC2Nc3ccccc3CN21 (centres undefined)	2	3	26	-1	-1	-4
CCOC(=O)c1cnc(-n2nc(C)cc2C)nc1NCc1ccc2c(c1)OCO2	8	-26	43*	-1	0	0
CC1=C(C(=O)Nc2ccccc2)C(c2ccc(C)o2)N2C(=O)CSC2=N1 (centres undefined)	-23	10	-7	-2	0	-2
Fc1ccc(CN2CCSCC2)cc1Br	1	13	5	-1	0	-5
O=C(NCCN1CCN(Cc2ccccc2)CC1)C1c2ccccc2C(=O)N2CCc3ccccc3C12 (centres undefined)	10	13	59*	-1	2	-1
COCc1cc(C)nc(SCC(=O)Nc2cccc3cccnc23)c1C#N	42*	-18	1	1	0	6
COc1ccc(-n2nnnc2-c2cccc(OC)c2)cc1	35*	-1	20	0	-1	-2
c1ccc2c(c1)CCN(c1ncnc3c1[nH]c1ccccc13)C2	46*	113*	/	-8	1	2
CCOc1ccc(C(C)=O)cc1N1C(=O)C2C3C=CC(O3)C2C1=O (centres undefined)	39*	76	60*	1	0	-2
Cc1ccnc(Sc2nc3c(c(=O)[nH]c(=O)n3C)n2CCCc2ccccc2)n1	3	/	-25	/	1	-1
O=c1c2cc(N3CCOCC3)ccc2[nH]c(=S)n1CCCN1CCCCC1	16	/	-6	/	0	0
CCC(=O)N1CCc2cc(S(=O)(=O)CCC(=O)NCc3cccs3)ccc21	1	-3	3	0	0	-3
CC(=O)NCc1ccc(-c2csc(N)n2)s1	-9	-12	-12	1	14*	-3
CN(C)CCNC(=O)c1c(O)c2c([nH]c1=O)CCCC2	-6	-4	-9	-2	11*	-2
CC1Oc2ccccc2N(CC(=O)N2CCc3ccccc32)C1=O (centres undefined)	-4	7	5	-1	0	-5
CC(=O)NCCOc1ccc(C(=O)O)cc1	-8	-5	-8	1	0	-3
COc1ccc(-n2c(SCC(=O)Nc3cc(C)on3)nc3ccc(O)cc3c2=O)cc1OC	2	-16	-5	0	1	0
CC(=O)Nc1ccc2nc(-c3cccnc3)[nH]c2c1	-5	/	-6	/	17*	-2
Cc1cc(C(=O)OCC(=O)NCc2ccco2)c(C)n1-c1ccc(F)cc1	37*	8	34	-1	-1	-3
COCCCn1c(=N)c(C(=O)NCC2CCCO2)cc2c(=O)n3cccc(C)c3nc21 (centres undefined)	-10	-15	-34	1	4	12
CCn1c(SCC(=O)Nc2nc3ccc(C)cc3s2)nc2c(c1=O)SC(C)C2 (centres undefined)	8	55*	-16	-1	0	1
Cc1cc(C#N)c(C)n1-c1cc(C(F)(F)F)ccc1N1CCOCC1	12	0	43*	1	-1	3
COc1ccc(CC(C)N2CCN(c3ccccc3OC)CC2)cc1OC (centres undefined)	7	5	98*	-1	1	0
N#Cc1cnn(-c2ccccc2)c1N	0	/	6	/	0	0
c1ccc(Cn2nnc3c(N4CCN(Cc5ccc6c(c5)OCO6)CC4)ncnc32)cc1	5	20	5	0	0	-1
SMILES	HTR1E antagonist	S1P1 ag-PAM	5-HT1A blocker	S1P3 ag	HTR1E agonist	5HT1a ag
COc1cc(C2C(C#N)=C(N)Oc3cc(C)oc(=O)c32)ccc1OC(=O)N1CCOCC1 (centres undefined)	-14	-4	-9	1	0	-2
N#CCCN(C(=O)CN1C(=O)NC2(CCCC2)C1=O)c1ccccc1F	0	/	-4	/	1	82*
O=c1[nH]c2ccccc2n1CCCSc1cnc2ccccc2n1	10	45	18	0	2	1
Cn1cc(/C=N/n2cnc3scc(-c4ccccc4)c3c2=O)c2ccccc21	30*	29	10	-1	-1	3
Cc1noc(C)c1CSc1nc2ccccc2c(=O)n1-c1ccccc1	21	14	31	0	0	1
CCN=c1scc(-c2ccc3c(c2)NC(=O)CO3)n1N=C1CCCC1	1	64*	-1	-1	0	-2
CCOC(=O)c1cc2ccc(OC(=O)c3ccco3)cc2oc1=O	-102	-291	-308	28*	81*	296*
O=C(OC1CCOC1=O)c1cncc(Br)c1 (centres undefined)	1	3	-15	-1	43*	-3
O=C(c1nc2n(n1)C(c1ccc(Cl)cc1)C=C(c1ccccc1)N2)N1CCOCC1 (centres undefined)	42*	/	28	0	-1	-2
CCC(c1nnnn1Cc1ccc(F)cc1)N1CCN(C2CCCCC2)CC1 (centres undefined)	-2	-31	47*	-1	1	-2
C/C=C/Cn1c(SCc2ccc(C)cc2)nc2c1c(=O)[nH]c(=O)n2C	30*	-50	-1	-1	2	0
O=C(O)c1cccnc1SCC(=O)N1CCCCCC1	4	-18	-5	0	-1	-2
COc1cccc(NC(=O)CSc2nc3n[nH]c(C)c3c(=N)n2-c2cccc(OC)c2)c1	33*	-10	-11	0	1	2
COc1ccc(S(=O)(=O)N2CN(Cc3ccco3)c3nc4ccccc4nc32)cc1	3	-23	22	1	-1	0
CSC1=NC2(CCCCC2)C2=C(CCCC2)N1	12	16	8	0	-1	-4
Cc1ccc(OCc2nc(C#N)c(N3CCN(Cc4ccccc4)CC3)o2)cc1	9	18	50*	-2	-1	-3
Cn1c(=O)c2c(nc(Oc3ccc4c(c3)OCO4)n2Cc2ccc(Br)cc2)n(C)c1=O	-9	5	/	-2	0	40*
O=C(O)c1cc(-c2ccccc2)n(-c2ccccc2C(=O)O)n1	-3	-13	4	-1	0	-6
CCCC1(C(=O)OC)NC(c2ccco2)C2C(=O)N(c3ccc(C)cc3)C(=O)C21 (centres undefined)	-6	-1	-1	1	0	1
O=C(NCc1ccco1)c1cccc2ccccc12	11	6	9	-1	-1	-3
COc1nc(OC)nc(N2CCC(C(=O)Nc3cccc4c3CCCC4)CC2)n1	1	-2	0	0	0	22*
